Measurements from ChEMBL document CHEMBL1135061, “Synthesis, hydrolytic activation and cytotoxicity of etoposide prodrugs” (Bioorg Med Chem Lett, 2002).

Columns and labels:
A2780 = assay: Tested for cytotoxicity against Ovarian carcinoma parental type A2780 cell line expressing MDR-1 (-) gene; type: functional, cell-based; details: Homo sapiens
Method in brief: (§1)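 XTT assay; 10,000 tumor cells/well preincubated 24 h at 37 °C, 5% CO2, then drug added directly from DMSO stocks over 100 fM to […] range. After 72 h XTT added, 4 h further incubation, OD read at 450 nm. IC50 (50% growth inhibition) derived from viability–dilution plots of duplicate runs.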

ADR5000 cell line = assay: Tested for cytotoxicity against Doxo resistant A2780 type ADR5000 cell line expressing MDR-1 (++) gene; type: functional, cell-based; details: Homo sapiens; method in brief: as §1
HT-29 [1] = assay: Tested for cytotoxicity against Colon carcinoma type HT-29 cell line expressing MDR-1 (-) gene; 35% of cells were affected; type: functional, cell-based; details: Homo sapiens; method in brief: as §1
SW480 = assay: Tested for cytotoxicity against Colon adenocarcinoma resistant type SW480 cell line expressing MDR-1 (+) gene; ~50% cells affected by drug; type: functional, cell-based; details: Homo sapiens; method in brief: as §1
VCR100 = assay: Tested for cytotoxicity against T-lymphoblastoide VC resistant type VCR 100 cell line expressing MDR-1 (+) gene; type: functional, cell-based, Homo sapiens; method in brief: as §1
MOVP-3 = assay: Tested for cytotoxicity against VP 16 resistant Molt3 type MOVP-3 cell line expressing MDR-1 (++) gene; type: functional, cell-based; details: Homo sapiens; method in brief: as §1
MOLT-3 = assay: Tested for cytotoxicity against parental T-cell leukemia type Molt 3 cell line expressing MDR-1 (-) gene; type: functional, cell-based; details: Homo sapiens; method in brief: as §1
[2] = Tested for half life period at 37 degree Celsius in PBS buffer at 11.8 pH containing porcine liver esterase; type: ADME, Sus scrofa; details: pig, pH 11.8
Method in brief: (§2)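 Drug at 37 °C in acetonitrile–aqueous buffer (20/80 vol%) at set pH, in human serum, or with pig liver carboxylic ester hydrolase. Serum samples pre-separated on C18 cartridges. Aliquots mixed 1:1 with acetonitrile, centrifuged, supernatant analysed by HPLC peak areas. First-order log conversion–time plots; k_obs and t1/2 from slopes; mean ± SD.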

[3] = Tested for half life period at 37 degree Celsius in PBS buffer at 7.3 pH containing porcine liver esterase; type: ADME, Sus scrofa; details: pig, pH 7.3; method in brief: as §2
[4] = Tested for half life period at 37 degree Celsius in PBS buffer at 7.3 pH in containing porcine liver esterase; type: ADME, Sus scrofa; details: pig, pH 7.3; method in brief: as §2
HT-29 [5] = assay: Tested for cytotoxicity against Colon carcinoma type HT-29 cell line expressing MDR-1 (-) gene; type: functional, cell-based; details: Homo sapiens; method in brief: as §1
[6] = biological target: T1, S-formylglutathione hydrolase (Sus scrofa) (UniProt Q9GJT2); assay: Tested for rate constant at 37 degree Celsius in PBS buffer at 11.8 pH containing porcine liver esterase expressed in 10 e-3 min e-1; method in brief: as §2
T1 sequence (whole entry): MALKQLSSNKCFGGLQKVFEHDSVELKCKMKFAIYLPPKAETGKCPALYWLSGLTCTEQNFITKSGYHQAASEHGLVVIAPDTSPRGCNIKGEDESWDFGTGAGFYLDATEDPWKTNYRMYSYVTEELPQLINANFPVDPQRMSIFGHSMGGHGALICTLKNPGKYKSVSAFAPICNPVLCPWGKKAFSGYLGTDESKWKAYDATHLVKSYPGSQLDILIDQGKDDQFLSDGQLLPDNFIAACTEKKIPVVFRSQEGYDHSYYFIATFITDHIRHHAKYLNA

[7] = Tested for half life period at 37 degree Celsius in PBS buffer at 10.5 pH containing human serum esterase; type: ADME; details: pH 10.5; method in brief: as §2
[8] = Tested for half life period at 37 degree Centigrade in PBS buffer at 7.3 pH containing human serum esterase; type: ADME; details: pH 7.3; method in brief: as §2
[9] = Tested for half life period at 37 degree Celsius in PBS buffer at 8.0 pH containing human serum esterase; type: ADME; details: pH 8; method in brief: as §2
[10] = Tested for half life period at 37 degree Celsius in PBS buffer at 8.8 pH containing human serum esterase; type: ADME; details: pH 8.8; method in brief: as §2
[11] = biological target: Cholinesterase (Homo sapiens) (UniProt P06276); assay: Tested for rate constant at 37 degree Celsius in PBS buffer at 7.3 pH in human serum containing porcine liver esterase expressed in 10 e-3 min e-1; type: cell-free
Method in brief: (§3)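 Prodrug dissolved at 37 °C in 20/80 vol% acetonitrile–aqueous PBS at the stated pH, in human serum, or with pig liver carboxylic ester hydrolase. Serum samples were pre-cleaned on C18 cartridges. Aliquots were quenched with an equal volume of acetonitrile and centrifuged, and the supernatant was analysed by HPLC peak area. k_obs was taken from the slope of first-order log conversion–time plots and reported as mean ± SD.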

[12] = biological target: Cholinesterase (Homo sapiens) (UniProt P06276); assay: Tested for rate constant at 37 degree Celsius in PBS buffer at 8.0 pH containing human serum esterase expressed in 10 e-3 min e-1; method in brief: as §3
[13] = biological target: Cholinesterase (Homo sapiens) (UniProt P06276); assay: Tested for rate constant at 37 degree Celsius in PBS buffer at 8.8 pH containing human serum esterase expressed in 10 e-3 min e-1; method in brief: as §3
[14] = biological target: Cholinesterase (Homo sapiens) (UniProt P06276); assay: Tested for rate constant at 37 degree Celsius in PBS buffer at 10.5 pH containing human serum esterase expressed in 10 e-3 min e-1; method in brief: as §3

Cholinesterase (Homo sapiens), sequence (P06276 whole entry): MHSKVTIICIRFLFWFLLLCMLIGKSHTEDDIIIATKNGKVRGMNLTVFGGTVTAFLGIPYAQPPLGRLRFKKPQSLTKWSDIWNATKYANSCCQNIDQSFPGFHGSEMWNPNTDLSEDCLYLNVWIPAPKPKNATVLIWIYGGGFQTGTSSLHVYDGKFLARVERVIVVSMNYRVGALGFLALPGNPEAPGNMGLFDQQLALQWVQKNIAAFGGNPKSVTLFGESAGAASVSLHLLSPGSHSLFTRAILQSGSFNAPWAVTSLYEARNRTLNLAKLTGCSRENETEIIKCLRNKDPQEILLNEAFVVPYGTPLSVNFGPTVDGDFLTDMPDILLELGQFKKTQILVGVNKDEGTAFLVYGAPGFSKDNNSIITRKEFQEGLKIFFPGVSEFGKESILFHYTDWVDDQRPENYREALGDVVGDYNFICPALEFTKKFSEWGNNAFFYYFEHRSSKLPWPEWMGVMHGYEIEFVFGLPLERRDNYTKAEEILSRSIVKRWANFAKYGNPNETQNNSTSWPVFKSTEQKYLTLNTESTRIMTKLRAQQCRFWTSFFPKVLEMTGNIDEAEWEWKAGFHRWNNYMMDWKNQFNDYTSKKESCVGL

| Compound | IC50 (A2780) | IC50 (ADR5000 cell line) | IC50 (HT-29 [1]) | IC50 (SW480) | IC50 (VCR100) | IC50 (MOVP-3) | IC50 (MOLT-3) | half-life [2] | half-life [3] | half-life [4] | IC50 (HT-29 [5]) | K obs [6] | half-life [7] | half-life [8] | half-life [9] | half-life [10] | K obs [11] | K obs [12] | K obs [13] | K obs [14] |
| --- | --- | --- | --- | --- | --- | --- | --- | --- | --- | --- | --- | --- | --- | --- | --- | --- | --- | --- | --- | --- |
| COc1cc([C@@H]2c3cc4c(cc3[C@@H](O[C@@H]3O[C@@H]5CO[C@@H](C)O[C@H]5[C@H](O)[C@H]3O)[C@H]3COC(=O)[C@H]23)OCO4)cc(OC)c1O [ETOPOSIDE] | 65000 nM | 100000 nM | 10000 nM | 50000 nM | 15500 nM | 7550 nM | 65 nM |  |  |  |  |  |  |  |  |  |  |  |  |  |
| COc1cc([C@@H]2c3cc4c(cc3C(O[C@@H]3O[C@H]5CO[C@@H](C)O[C@H]5[C@H](O)[C@@H]3O)C3COC(=O)[C@@H]32)OCO4)cc(OC)c1OC(=O)OCC1COC(C)(C)O1 (stereo partly drawn) | 90 nM | 6500 nM |  | 110 nM | 3200 nM | 12 nM | 10 nM | 1.39 h | 0.236 h | 12.5 h | 3.5 nM | 8.33 |  |  |  |  |  |  |  |  |
| COc1cc([C@@H]2c3cc4c(cc3C(O[C@@H]3O[C@H]5CO[C@@H](C)O[C@H]5[C@H](O)[C@@H]3O)C3COC(=O)[C@@H]32)OCO4)cc(OC)c1OC(=O)OCC(O)CO (stereo partly drawn) | 580 nM | 38000 nM |  | 110 nM | 7600 nM | 50 nM | 35 nM |  |  |  | 5.7 nM |  | 6.93 min | 0.934 h | 3.61 h | 1.62 h | 12.4 | 3.2 | 7.14 | 100 |
